Published values collected from several papers.
Protocols differ between the studies behind these lines.
Effect on: enzyme activity
RET: Proto-oncogene tyrosine-protein kinase receptor Ret (RET, Homo sapiens, UniProt P07949)

COc1cc(NC(=O)Nc2ccc(Br)cc2)cc2sc(NC(=O)c3ccccc3)nc12
remaining activity (RET; inhibitor, radiometric; 0.1 µM): 120%

Cc1ccc(C(=O)Nc2ccc(CN3CCN(C)CC3)c(C(F)(F)F)c2)cc1C#Cc1cnc2cccnn12
remaining activity (Proto-oncogene tyrosine-protein kinase receptor Ret (RET, Homo sapiens, UniProt P07949, M918T); 23.5 nM): 1.4%

CCOc1ccccc1NC(=O)Nc1cc(OC)c2nc(NC(=O)c3ccccc3)sc2c1
remaining activity (RET; inhibitor, radiometric; 0.1 µM): 118%

Cc1cnc(NC2CCOCC2)nc1-n1cnc(C(=O)NC(CN)c2cc(F)cc(Cl)c2)c1 (stereo not shown)
remaining activity (Proto-oncogene tyrosine-protein kinase receptor Ret (RET, Homo sapiens, UniProt P07949, V804M); inhibitor, radiometric; 1 µM): 100%

Cc1sc(C(=O)NC2COC2)cc1-n1cc(NC(=O)Nc2c(F)cccc2Cl)cn1
remaining activity (RET; inhibitor; 10 µM): 113%

COC(=O)c1cccc(NC(=O)Nc2cc(C)c3nc(NC(=O)c4ccccc4)sc3c2)c1
remaining activity (RET; inhibitor, radiometric; 0.1 µM): 109%

CCN(CC)c1ccc(C2=NNC(=O)CC2C)cc1[N+](=O)[O-] (stereo not shown)
remaining activity (RET; inhibitor; 10 µM): 102%

CC(C)(C)c1nc(-c2cccc(NS(=O)(=O)c3c(F)cccc3F)c2F)c(-c2ccnc(N)n2)s1
remaining activity (RET; inhibitor, radiometric; 1 µM): 81%

COc1ccc(-c2cn3cc(C(=O)N4CC(O)C4)nc3c(=O)n2C)c(F)c1
remaining activity (RET; inhibitor, radiometric; 10 µM): 111%

CCN(CC)CCNC(=O)c1c(C)[nH]c(/C=C2\C(=O)Nc3ccc(F)cc32)c1C
remaining activity (RET; inhibitor; 0.1 µM): 22%

O=C(Nc1cnn(-c2csc(C(=O)NC3COC3)c2)c1)Nc1ccccc1Cl
remaining activity (RET; inhibitor; 5 µM): 97.8%

Cc1[nH]c(/C=C2\C(=O)Nc3ccc(F)cc32)c(C)c1C(=O)N[C@H]1CCN(C(=O)N(C)C)C1
remaining activity (RET; inhibitor; 1 µM): 11%

CCCOc1ccc(OC)c(F)c1C(=O)c1ccc(C(=O)N[C@@H]2CNC[C@H]2NC(=O)c2ccc3[nH]ncc3c2)cc1
remaining activity (RET; inhibitor; 50 nM): 100%
